Data reported in ChEMBL document CHEMBL1212775, “A novel class of meso-tetrakis-porphyrin derivatives exhibits potent activities against hepatitis C virus genotype 1b replicons in vitro” (Antimicrob Agents Chemother, 2010).

How the values were obtained:
[1] = system: Human immunodeficiency virus 1; assay: Antiviral activity against Human immunodeficiency virus 1 3B virus infected in human MT2 cells assessed as inhibition of virus-induced cytopathic effect by colorimetry; format: functional, organism-based
Method in brief: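 MT-2 cells, 1 × 10^3 per well in triplicate, infected with HIV-1 IIIB at 0.1 TCID50/cell and cultured with compounds. Viral CPE quantified by MTT colorimetry after 5 days to estimate EC50.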

[2] = system: MT2; assay: Cytotoxicity against human MT2 cells after 5 days by colorimetry; format: cell-based; conditions: MT2, 120 h
Method in brief: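 Uninfected MT-2 cells coincubated with compounds for 5 days. Cytotoxicity by colorimetric quantitation.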

[3] = system: Hepatitis C virus; assay: Antiviral activity against Hepatitis C virus genotype 1b Con1 infected in human Huh-luc/neo-ET replicon cells assessed as reduction of replicon luciferase signal after 72 hrs by luciferase reporter assay in presence of 40% fetal bovine serum; format: functional, organism-based, Hepacivirus hominis
Method in brief: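 Huh-luc/neo-ET cells without G418, incubated with serially diluted compounds in medium containing 5%, 10%, 20% or 40% (vol/vol) FBS. Firefly luciferase read after 72 h. EC50 from dose-effect curves. The 0% value is a theoretical EC50 extrapolated from the plot of EC50 versus serum level. Means ± SD of three independent experiments.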

[4] = system: Hepatitis C virus; assay: Antiviral activity against Hepatitis C virus genotype 1b Con1 infected in human Huh-luc/neo-ET replicon cells assessed as inhibition of virus-induced cytopathic effect after 48 hrs by luciferase reporter assay; format: functional, organism-based, Hepacivirus hominis
Method in brief: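 Huh-luc/neo-ET cells seeded at 1 × 10^5 per well and treated with DMSO or serially diluted compound up to 250 nM. Harvested at 24 or 48 h. Luciferase run in triplicate and RLU normalized to total protein (Bradford), expressed as percent of mock control. Three independent repeats averaged.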

[5] = system: Hepatitis C virus; assay: Antiviral activity against Hepatitis C virus genotype 1b Con1 infected in human Huh-luc/neo-ET replicon cells assessed as reduction of virus-induced cytopathic effect after 72 hrs by luciferase reporter assay; format: functional, organism-based, Hepacivirus hominis
Method in brief: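 Replicon cells grown without G418, seeded at 5 × 10^3 per well, treated next day in duplicate with serial dilutions (DMSO control) at 37°C for 72 h. After a PBS wash, cells lysed in ice-cold passive lysis reagent and firefly luciferase RLU read as percent of compound-free control. EC50 by nonlinear regression of the dose-effect curve.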

[6] = system: Hepatitis C virus; assay: Antiviral activity against Hepatitis C virus genotype 1b Con1 infected in human Huh-luc/neo-ET replicon cells assessed as reduction in viral RNA level after 24 hrs by RT-PCR; format: functional, organism-based, Hepacivirus hominis
Method in brief: (§1)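 Cells seeded at 1 × 10^5 per well and treated with DMSO or compound up to 250 nM for 24, 48 or 72 h. Total RNA diluted to 50 ng/μl. Replicon RNA (5′ UTR) measured in triplicate by one-step qRT-PCR, normalized to β-actin mRNA, and expressed as percent of mock control. Three independent repeats.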

[7] = system: Hepatitis C virus; assay: Antiviral activity against Hepatitis C virus genotype 1b Con1 infected in human Huh-luc/neo-ET replicon cells assessed as reduction in viral RNA level after 72 hrs by RT-PCR; format: functional, organism-based, Hepacivirus hominis; method in brief: as §1
[8] = system: Hepatitis C virus; assay: Antiviral activity against Hepatitis C virus genotype 2a JFH1 infected in human YSGR-JFH replicon cells assessed as inhibition of virus RNA level after 72 hrs by quantitative RT-PCR; format: functional, organism-based, Hepacivirus hominis; conditions: subtype 2a JFH1, 72 h
Method in brief: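 YSGR-JFH genotype 2a subgenomic replicon cells (maintained with 400 μg/ml G418), 1 × 10^5 per well, incubated with DMSO, serially varied compound, or IFN-α-2a for 72 h. HCV RNA by qRT-PCR normalized to β-actin, as percent of mock-treated control. Mean ± SD of three independent experiments.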

[9] = target: Cytochrome c (Homo sapiens, UniProt P99999); assay: Binding affinity to Cytochrome C
Sequence of Cytochrome c (P99999 whole entry): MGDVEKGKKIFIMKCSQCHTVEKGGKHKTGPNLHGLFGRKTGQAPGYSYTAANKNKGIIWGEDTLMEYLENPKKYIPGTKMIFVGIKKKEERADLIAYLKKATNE

[10] = system: Hepatitis C virus; assay: Antiviral activity against Hepatitis C virus genotype 1b Con1 infected in human Huh-luc/neo-ET replicon cells assessed as viral replicon survival dosed at 100 nM incubated for 12 days followed by compound removal and reintroduction of 250 ug/ml G418 measured after 12 days post compound withdrawal; format: functional, Hepacivirus hominis
Method in brief: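 Huh-luc/neo-ET cells were seeded at 2 × 10^5 per well and kept without G418 for 12 days with DMSO or up to 1 μM drug. Cells were split every 3 days, with medium and drug renewed. Drug was then removed and 250 μg/ml G418 added for 12 more days, sampling at confluence. HCV 5′UTR RNA was measured by one-step qRT-PCR, normalised to β-actin and expressed relative to mock. Viability was read by CellTiter-Glo as % of mock.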

SMILES: O=C(O)c1cc(C(=O)O)cc(-c2ccc(-c3c4nc(c(-c5ccc(-c6cc(C(=O)O)cc(C(=O)O)c6)cc5)c5ccc([nH]5)c(-c5ccc(-c6cc(C(=O)O)cc(C(=O)O)c6)cc5)c5ccc([nH]5)c(-c5ccc(-c6cc(C(=O)O)cc(C(=O)O)c6)cc5)c5nc3C=C5)C=C4)cc2)c1
- EC50 [1]: 3.67 µM
- CC50 [2]: 18 µM
- EC50 [3]: 0.069 µM
- EC50 [4]: 0.0192 µM
- inhibition ([4]; Hepacivirus hominis): Dose-dependent effect
- EC50 [5]: 0.0176 µM
- inhibition ([5]; Hepacivirus hominis): Dose-dependent effect
- EC50 [6]: 0.0678 µM
- inhibition ([6]; Hepacivirus hominis): Dose-dependent effect
- EC50 [7]: 0.0292 µM
- inhibition ([7]; Hepacivirus hominis): Dose-dependent effect
- EC50 [8]: 1.38 µM
- Kd [9]: 1.5 µM
- Survival [10]: 0.007%
